Source: ChEMBL document CHEMBL3259651, “Bis(4-hydroxy-2H-chromen-2-one): synthesis and effects on leukemic cell lines proliferation and NF-κB regulation” (Bioorg Med Chem, 2014)
Calls of active or inactive are those of the source. The rule behind the calls is not given here.

How the values were obtained:
[1] = tested on: K562; test: Cytotoxicity against human K562 cells assessed as growth inhibition at 10 to 100 uM after 24 to 72 hrs by trypan blue exclusion assay; format: functional, cell-based
Outline: (§1)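 Trypan blue counting of proliferation (cells/mL) and viability. Exponential-phase cells were seeded at 200,000 cells/mL in RPMI 1640 with 10% heat-inactivated FCS at 37 °C and 5% CO2. They were treated from 50 mM DMSO stocks against DMSO-matched controls and read at 24, 48 and 72 h (PBMCs at 24 and 48 h).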

[2] = biological target: T1, Nuclear factor NF-kappa-B complex (Homo sapiens) (UniProt Q00653+P19838+Q04206); test: Inhibition of NF-kappaB transactivation in TNF-alpha-stimulated human K562 cells at 10 to 100 uM preincubated for 2 hrs followed by TNF-alpha challenge measured after 6 hrs by dual luciferase reporter gene assay; format: cell-based
T1 sequence (Q00653 whole entry, looked up, one chain of several): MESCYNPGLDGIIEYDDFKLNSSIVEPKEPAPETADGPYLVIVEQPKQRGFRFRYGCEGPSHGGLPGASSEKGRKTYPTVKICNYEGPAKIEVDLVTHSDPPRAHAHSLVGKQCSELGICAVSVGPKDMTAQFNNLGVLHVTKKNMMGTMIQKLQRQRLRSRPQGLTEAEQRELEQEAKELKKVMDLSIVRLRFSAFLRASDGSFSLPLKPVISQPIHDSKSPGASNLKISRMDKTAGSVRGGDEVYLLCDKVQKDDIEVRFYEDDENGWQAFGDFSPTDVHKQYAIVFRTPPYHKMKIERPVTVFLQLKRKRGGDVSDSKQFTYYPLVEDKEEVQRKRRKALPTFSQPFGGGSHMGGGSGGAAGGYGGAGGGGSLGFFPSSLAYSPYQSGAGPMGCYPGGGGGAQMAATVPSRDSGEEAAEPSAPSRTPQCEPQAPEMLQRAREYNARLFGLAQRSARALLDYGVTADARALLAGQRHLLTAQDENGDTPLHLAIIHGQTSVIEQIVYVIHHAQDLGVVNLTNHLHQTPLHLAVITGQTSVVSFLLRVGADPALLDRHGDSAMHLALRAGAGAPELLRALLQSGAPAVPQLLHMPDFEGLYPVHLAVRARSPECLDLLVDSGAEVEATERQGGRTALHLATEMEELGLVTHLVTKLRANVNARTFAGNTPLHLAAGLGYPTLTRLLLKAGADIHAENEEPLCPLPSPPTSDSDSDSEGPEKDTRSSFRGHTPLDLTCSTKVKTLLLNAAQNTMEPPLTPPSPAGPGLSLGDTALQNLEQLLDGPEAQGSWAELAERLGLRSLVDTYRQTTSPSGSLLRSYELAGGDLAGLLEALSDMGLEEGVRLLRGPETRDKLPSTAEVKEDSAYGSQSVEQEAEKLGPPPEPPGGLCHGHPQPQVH
T1 sequence (Q04206 whole entry, looked up, one chain of several): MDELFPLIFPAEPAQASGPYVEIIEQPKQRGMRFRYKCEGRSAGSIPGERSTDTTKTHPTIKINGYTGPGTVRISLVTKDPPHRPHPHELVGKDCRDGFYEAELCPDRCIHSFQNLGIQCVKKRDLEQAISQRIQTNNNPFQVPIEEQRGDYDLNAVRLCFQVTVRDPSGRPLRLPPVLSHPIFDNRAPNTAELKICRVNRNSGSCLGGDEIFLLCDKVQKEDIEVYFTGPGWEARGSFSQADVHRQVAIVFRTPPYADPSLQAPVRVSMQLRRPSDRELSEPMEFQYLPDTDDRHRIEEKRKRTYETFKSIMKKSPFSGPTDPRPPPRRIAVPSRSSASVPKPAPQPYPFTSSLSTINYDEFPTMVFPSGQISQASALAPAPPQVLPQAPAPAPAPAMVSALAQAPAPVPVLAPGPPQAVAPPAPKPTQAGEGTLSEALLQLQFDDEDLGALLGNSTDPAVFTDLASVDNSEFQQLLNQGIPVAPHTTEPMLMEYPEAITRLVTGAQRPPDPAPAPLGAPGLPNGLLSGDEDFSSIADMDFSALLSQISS
Outline: (§2)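 Cells co-transfected with 5 µg of a firefly luciferase reporter carrying five consensus NF-κB sites plus 5 µg of a Renilla TK control plasmid. 24 h later, compound for 2 h, then ± 20 ng/ml TNF-α for 6 h more. Firefly:Renilla ratio, TNF-α-only cells set to 100%. Three independent measurements in quadruplicate.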

[3] = tested on: Jurkat; test: Cytotoxicity against human Jurkat cells assessed as growth inhibition at 10 uM after 48 hrs by trypan blue exclusion assay; format: functional, cell-based; outline: as §1
[4] = tested on: Jurkat; test: Cytotoxicity against human Jurkat cells assessed as growth inhibition at 25 uM after 24 hrs by trypan blue exclusion assay; format: functional, cell-based; outline: as §1
[5] = tested on: K652; test: Cytotoxicity against human […] cells assessed as growth inhibition at 25 uM after 24 hrs by trypan blue exclusion assay; format: functional, cell-based; outline: as §1
[6] = tested on: Jurkat; test: Cytotoxicity against human Jurkat cells assessed as growth inhibition at 50 uM after 24 to 72 hrs by trypan blue exclusion assay; format: functional, cell-based; outline: as §1
[7] = tested on: Jurkat; test: Cytotoxicity against human Jurkat cells assessed as reduction of cell viability at 50 uM after 24 hrs by trypan blue exclusion assay; format: functional, cell-based; outline: as §1
[8] = tested on: Jurkat; test: Cell cycle arrest in human Jurkat cells assessed as accumulation at G0/G1 phase at 50 uM at 8 hrs by propidium iodide staining-based flow cytometric analysis; format: functional
Outline: (§3)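 Cells in exponential phase at 200,000 cells/mL in RPMI 1640 with 10% heat-inactivated FCS, 37 °C, 5% CO2, treated from DMSO stocks alongside DMSO vehicle controls. Cell cycle distribution was analysed at time points between 8 and 72 h.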

[9] = Cell cycle arrest in human […] cells assessed as accumulation at G0/G1 phase at 25 uM measured at 24 hrs by propidium iodide staining-based flow cytometric analysis; format: functional; outline: as §3
[10] = tested on: PBMC; test: Cytotoxicity against human PBMC assessed as effect on cell viability at >100 uM after 24 to 48 hrs by trypan blue exclusion assay; format: cell-based; outline: as §1
[11] = biological target: T1, Nuclear factor NF-kappa-B complex (Homo sapiens); test: Inhibition of NF-kappaB transactivation in TNF-alpha-stimulated human K562 cells preincubated for 2 hrs followed by TNF-alpha challenge measured after 6 hrs by dual luciferase reporter gene assay; format: cell-based; outline: as §2
[12] = biological target: T1, Nuclear factor NF-kappa-B complex (Homo sapiens); test: Inhibition of NF-kappaB transactivation in TNF-alpha-stimulated human Jurkat cells preincubated for 2 hrs followed by TNF-alpha challenge measured after 6 hrs by dual luciferase reporter gene assay; format: cell-based; outline: as §2
[13] = biological target: T1, Nuclear factor NF-kappa-B complex (Homo sapiens); test: Inhibition of NF-kappaB in human K562 cells assessed as reduction of TNF-alpha-induced ICAM1 mRNA expression preincubated for 2 hrs followed by TNF-alpha challenge measured after 6 hrs by qRT-PCR analysis; format: cell-based
Outline: (§4)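 K-562 cells given compound for 2 h, then cultured ± 20 ng/ml TNF-α for 6 h. Total RNA analysed by qRT-PCR with ICAM1- and CFLAR-specific primers, expressed as target/β-actin mRNA ratio; mean ± SD of 3 independent experiments.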

[14] = biological target: T1, Nuclear factor NF-kappa-B complex (Homo sapiens); test: Inhibition of NF-kappaB in human K562 cells assessed as reduction of TNF-alpha-induced CFLAR mRNA expression preincubated for 2 hrs followed by TNF-alpha challenge measured after 6 hrs by qRT-PCR analysis; format: cell-based; outline: as §4
[15] = biological target: T2, Nuclear factor NF-kappa-B p105 subunit (Homo sapiens) (UniProt P19838); test: Inhibition of NF-kappaB p50 subunit translocation from cytoplasm to nucleus in TNF-alpha-stimulated human Jurkat cells at 40 uM preincubated for 2 hrs followed by TNF-alpha challenge measured after 2 to 90 mins by Western blot analysis; format: cell-based
T2 sequence (whole entry): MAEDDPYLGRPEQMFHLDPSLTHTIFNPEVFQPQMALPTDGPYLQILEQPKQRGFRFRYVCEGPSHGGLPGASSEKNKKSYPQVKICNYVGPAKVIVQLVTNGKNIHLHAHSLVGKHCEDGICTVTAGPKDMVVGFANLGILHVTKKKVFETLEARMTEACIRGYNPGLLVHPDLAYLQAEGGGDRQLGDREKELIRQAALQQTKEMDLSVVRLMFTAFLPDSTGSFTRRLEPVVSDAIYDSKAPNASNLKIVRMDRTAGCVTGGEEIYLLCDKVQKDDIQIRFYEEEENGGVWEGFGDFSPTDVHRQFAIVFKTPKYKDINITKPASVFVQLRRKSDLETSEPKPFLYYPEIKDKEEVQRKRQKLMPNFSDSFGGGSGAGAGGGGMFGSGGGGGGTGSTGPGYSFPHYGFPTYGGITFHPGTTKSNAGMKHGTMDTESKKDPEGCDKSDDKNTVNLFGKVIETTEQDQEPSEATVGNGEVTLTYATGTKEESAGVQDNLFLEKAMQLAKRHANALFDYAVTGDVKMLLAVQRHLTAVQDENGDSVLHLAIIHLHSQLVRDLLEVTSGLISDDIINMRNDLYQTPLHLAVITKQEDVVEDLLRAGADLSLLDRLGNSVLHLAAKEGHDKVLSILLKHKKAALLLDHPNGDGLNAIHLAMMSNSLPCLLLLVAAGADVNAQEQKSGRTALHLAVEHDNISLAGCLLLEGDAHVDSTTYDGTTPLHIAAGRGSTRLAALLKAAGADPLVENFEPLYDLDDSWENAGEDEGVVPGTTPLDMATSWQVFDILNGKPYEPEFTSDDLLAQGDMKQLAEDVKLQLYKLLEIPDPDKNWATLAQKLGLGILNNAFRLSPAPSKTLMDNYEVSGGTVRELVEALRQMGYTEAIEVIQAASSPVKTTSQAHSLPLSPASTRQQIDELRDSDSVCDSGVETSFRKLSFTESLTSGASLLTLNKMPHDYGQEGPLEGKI
Outline: (§5)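 JURKAT cells pretreated 2 h with 40 µM compound, then ± 20 ng/ml TNF-α for the indicated times. Cytoplasmic and nuclear fractions immunoblotted; loading and fraction purity checked with lamin B and α-tubulin. Blots representative of three independent experiments.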

[16] = biological target: Transcription factor p65 (Homo sapiens) (UniProt Q04206); test: Inhibition of NF-kappaB p65 subunit translocation from cytoplasm to nucleus in TNF-alpha-stimulated human Jurkat cells at 40 uM preincubated for 2 hrs followed by TNF-alpha challenge measured after 2 to 90 mins by Western blot analysis; format: cell-based; outline: as §5
Sequence of Transcription factor p65 (Homo sapiens) (Q04206 whole entry): as the sequence (Q04206 whole entry, looked up, one chain of several) above

[17] = biological target: T3, NF-kappa-B inhibitor alpha (Homo sapiens) (UniProt P25963); test: Inhibition of IkappaB-alpha degradation in TNF-alpha-stimulated human Jurkat cells at 40 uM preincubated for 2 hrs followed by TNF-alpha challenge measured after 2 to 90 mins by Western blot analysis; format: cell-based; outline: as §5
T3 sequence (whole entry): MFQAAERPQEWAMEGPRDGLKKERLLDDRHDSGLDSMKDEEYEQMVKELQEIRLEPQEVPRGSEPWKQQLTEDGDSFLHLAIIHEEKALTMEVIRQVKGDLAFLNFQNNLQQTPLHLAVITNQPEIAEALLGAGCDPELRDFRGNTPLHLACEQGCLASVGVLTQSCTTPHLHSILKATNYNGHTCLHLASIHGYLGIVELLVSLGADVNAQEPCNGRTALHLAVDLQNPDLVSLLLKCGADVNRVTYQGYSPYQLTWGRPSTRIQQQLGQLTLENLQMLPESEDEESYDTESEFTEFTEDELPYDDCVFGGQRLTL

Row | SMILES | growth inhibition (GI) [1] | inhibition [2] | growth inhibition (GI) [3] | growth inhibition (GI) [4] | growth inhibition (GI) [5] | growth inhibition (GI) [6] | Activity [7] | Activity [8] | Activity [9] | Activity [10] | inhibition [11] | inhibition [12] | inhibition [13] | inhibition [14] | inhibition [15] | inhibition [16] | inhibition [17]
1 | CCC(=O)c1ccccc1O | inactive | inactive | – | – | – | – | – | – | – | – | – | – | – | – | – | – | –
2 | O=c1cc(O)c2ccccc2o1 | inactive | inactive | – | – | – | – | – | – | – | – | – | – | – | – | – | – | –
3 | O=C(CC(c1c(O)c2ccccc2oc1=O)c1c(O)c2ccccc2oc1=O)c1ccccc1O | – | – | Active | Active | Active | Active | Active | Active | Active | Non-toxic | Dose-dependent effect | Dose-dependent effect | Dose-dependent effect | Dose-dependent effect | Active | Active | Active
